Results taken from ChEMBL document CHEMBL3739406, “Trisubstituted Thieno[3,2-b]pyrrole 5-Carboxamides as Potent Inhibitors of Alphaviruses” (J Med Chem, 2015).

Key:
[1] = Selectivity index, ratio of CC50 for HEK293T cells to EC50 for Chikungunya virus infected in HEK293T cells; assay type: toxicity, cell-based, HEK-293T; details: human, read-out: Ratio CC50/EC50
[2] = Cytotoxicity against HEK293T cells assessed as reduction in cell viability after 24 hrs by cell titer-glo luminescent cell viability assay; assay type: cell-based, HEK-293T; details: human
How it was run: (§1)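 HEK 293T cells, 3 × 10⁴/well, seeded overnight, then exposed 24 h to compound (0.01–100 μM, triplicate) in DMEM pH 6.8 with 10% FBS. Viability read by CellTiter-Glo luminescence. Normalized to untreated (100%) and medium blank (0%); CC50 by five-parameter curve fit.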

Chikungunya virus [3] = assay: Antiviral activity against Chikungunya virus infected in HEK293T cells assessed as reduction of infectivity measured at 24 hrs postinfection by gaussia luciferase reporter gene assay; assay type: functional, cell-based; details: HEK-293T
[4] = Cytotoxicity against HEK293T cells assessed as cell viability at antiviral EC50 after 24 hrs by cell titer-glo luminescent cell viability assay; assay type: cell-based, HEK-293T; details: human, read-out: Activity; how it was run: as §1
Chikungunya virus [5] = assay: Antiviral activity against wild type Chikungunya virus IMT infected in HEK293T cells assessed as inhibition of infectivity measured at 24 hrs postinfection by FITC/DAPI staining based array scan VTI HCS reader analysis; assay type: functional, cell-based; details: HEK-293T

Row | Structure (SMILES) | selectivity ratio [1] | CC50 at 24 h [2] | EC50 (Chikungunya virus [3]) | viability at 24 h [4] | EC50 (Chikungunya virus [5]) | inhibition (Chikungunya virus [5])
1 | COc1ccc(Cn2c(C(=O)N3CCN(Cc4ccccc4)CC3)c(CNC(C)c3ccccc3)c3sccc32)cc1 (configuration not stated) | > 4.3 | > 100 µM | 23 µM | > 80% | – | –
2 | CCOC(=O)c1cc2sccc2n1Cc1ccc(OC)cc1 | – | > 100 µM | > 100 µM | > 80% | – | –
3 | COc1ccc(Cn2c(C(=O)N3CCC(C(=O)NCc4ccccc4)CC3)cc3sccc32)cc1 | > 8.1 | > 100 µM | 12.3 µM | > 80% | – | –
4 | COc1ccc(Cn2c(C(=O)NCc3ccccc3)cc3sccc32)cc1 | – | > 100 µM | > 100 µM | > 80% | – | –
5 | CCCNC(=O)C1CCN(C(=O)c2cc3sc(C)cc3n2Cc2ccc(OC)cc2)CC1 | 10 | 36.3 µM | 3.6 µM | > 80% | 3.27 µM | Dose-dependent effect
6 | COc1ccc(Cn2c(C(=O)N3CCCCC3)cc3sccc32)cc1 | > 2 | > 100 µM | 49.7 µM | > 80% | – | –
7 | CCCNC(=O)C1CCN(C(=O)c2c(CNCc3ccccc3)c3sccc3n2Cc2ccc(OC)cc2)CC1 | 5 | 77.6 µM | 15.4 µM | > 80% | – | –
8 | COc1ccc(Cn2c(C(=O)O)cc3sccc32)cc1 | – | > 100 µM | > 100 µM | > 80% | – | –
9 | CCCNC(=O)C1CCN(C(=O)c2c(CO)c3sccc3n2Cc2ccc(OC)cc2)CC1 | > 2.1 | > 100 µM | 47.6 µM | > 80% | – | –
10 | COc1ccc(Cn2c(C(=O)N3CCC(C(=O)NC(C)c4ccccc4)CC3)cc3sccc32)cc1 (configuration not stated) | > 7.7 | > 100 µM | 13 µM | > 80% | – | –
11 | CCCNC(=O)C1CCN(C(=O)c2cc3sc(C(=O)c4ccccc4)cc3n2Cc2ccc(OC)cc2)CC1 | – | > 100 µM | > 100 µM | > 80% | – | –
12 | CCCNC(=O)C1CCN(C(=O)c2cc3sc(CNC(C)c4ccccc4)cc3n2Cc2ccc(OC)cc2)CC1 (configuration not stated) | 4 | 33.9 µM | 8.44 µM | > 80% | 13.5 µM | Dose-dependent effect
13 | CCCNC(=O)C1CCN(C(=O)c2c(CNC(C)c3ccccc3)c3sccc3n2Cc2ccc(OC)cc2)CC1 (configuration not stated) | 4.8 | 57.5 µM | 11.9 µM | > 80% | – | –
14 | CCCNC(=O)C1CCN(C(=O)c2c(Br)c3sccc3n2Cc2ccc(OC)cc2)CC1 | 4.1 | 31.6 µM | 7.75 µM | > 80% | 14 µM | Dose-dependent effect
15 | CCOC(=O)C1CCN(C(=O)c2cc3sccc3n2Cc2ccc(OC)cc2)CC1 | 3 | 39 µM | 13.1 µM | > 80% | – | –
16 | COc1ccc(Cn2c(C(=O)N3CCC(C(=O)NCCC(C)C)CC3)cc3sccc32)cc1 | 2.8 | 30.9 µM | 11 µM | > 80% | – | –
17 | CCCNC(=O)C1CCN(C(=O)c2cc3sc(C(C)=O)cc3n2Cc2ccc(OC)cc2)CC1 | > 4.8 | > 100 µM | 20.9 µM | > 80% | – | –
18 | CCCNC(=O)C1CCN(C(=O)c2cc3sc(CNCc4ccccc4)cc3n2Cc2ccc(OC)cc2)CC1 | 4.2 | 46.8 µM | 11.2 µM | > 80% | – | –
19 | COc1ccc(Cn2c(C(=O)N3CCC(C(=O)NC4CC4)CC3)cc3sccc32)cc1 | 2.8 | 21.4 µM | 7.59 µM | > 80% | 5.59 µM | Dose-dependent effect
20 | CCCNC(=O)c1cc2sccc2n1Cc1ccc(OC)cc1 | – | > 100 µM | > 100 µM | > 80% | – | –
21 | COc1ccc(Cn2c(C(=O)N3CCC(C(N)=O)CC3)cc3sccc32)cc1 | > 1.4 | > 100 µM | 70.9 µM | > 80% | – | –
22 | CCCNC(=O)C1CCN(C(=O)c2cc3sccc3n2Cc2ccc(OC)cc2)CC1 | 2.7 | 18.8 µM | 7 µM | > 80% | 6.55 µM | Dose-dependent effect

Row | Structure (SMILES) | selectivity ratio [1] | CC50 at 24 h [2] | EC50 (Chikungunya virus [3]) | viability at 24 h [4] | EC50 (Chikungunya virus [5]) | inhibition (Chikungunya virus [5])
23 | COc1ccc(Cn2c(C(=O)N3CCC(C(=O)NCC4CC4)CC3)cc3sccc32)cc1 | 2.4 | 24.6 µM | 10.4 µM | > 80% | – | –
24 | CCCNC(=O)C1CCN(C(=O)c2cc3sc(-c4ccccc4)cc3n2Cc2ccc(OC)cc2)CC1 | > 26 | > 100 µM | 3.85 µM | > 80% | 3.08 µM | Dose-dependent effect
25 | CCN(CC)C(=O)c1cc2sccc2n1Cc1ccc(OC)cc1 | > 2 | > 100 µM | 49.6 µM | > 80% | – | –
26 | COc1ccc(Cn2c(C(=O)N3CCN(Cc4ccccc4)CC3)c(COCc3ccccc3)c3sccc32)cc1 | – | > 100 µM | > 100 µM | > 80% | – | –
27 | COc1ccc(Cn2c(C(=O)N3CCOCC3)cc3sccc32)cc1 | > 1.3 | > 100 µM | 79.7 µM | > 80% | – | –
28 | COc1ccc(Cn2c(C(=O)N3CCN(Cc4ccccc4)CC3)cc3sc(COCc4ccccc4)cc32)cc1 | – | > 100 µM | > 100 µM | > 80% | – | –
29 | COc1ccc(Cn2c(C(=O)N3CCN(Cc4ccccc4)CC3)cc3sc(CNC(C)c4ccccc4)cc32)cc1 (configuration not stated) | > 11 | > 100 µM | 9.44 µM | > 80% | 25.5 µM | Dose-dependent effect
30 | COc1ccc(Cn2c(C(N)=O)cc3sccc32)cc1 | > 2.8 | > 100 µM | 36 µM | > 80% | – | –
31 | COc1ccc(Cn2c(C(=O)NC(C)c3ccccc3)cc3sccc32)cc1 (configuration not stated) | – | > 100 µM | > 100 µM | > 80% | – | –
32 | COc1ccc(Cn2c(C(=O)N3CCC(C(=O)NCc4cccc(Br)c4)CC3)cc3sccc32)cc1 | > 9.2 | > 100 µM | 10.9 µM | > 80% | – | –
33 | CCCCC(=O)C1CCN(C(=O)c2cc3sccc3n2Cc2ccc(OC)cc2)CC1 | 2.9 | 38.9 µM | 13.3 µM | > 80% | – | –
34 | COc1ccc(Cn2c(C(=O)N3CCNCC3)cc3sccc32)cc1 | > 3.1 | > 100 µM | 32.5 µM | > 80% | – | –
35 | CCCNC(=O)C1CCN(C(=O)c2cc3sc(C#N)cc3n2Cc2ccc(OC)cc2)CC1 | > 20 | > 100 µM | 4.9 µM | > 80% | 8.23 µM | Dose-dependent effect
36 | CCCNCc1c(C(=O)N2CCC(C(=O)NCCC)CC2)n(Cc2ccc(OC)cc2)c2ccsc12 | > 3.6 | > 100 µM | 27.7 µM | > 80% | – | –
37 | COc1ccc(Cn2c(C(=O)N3CCN(Cc4ccccc4)CC3)cc3sccc32)cc1 | > 2.4 | > 100 µM | 41.7 µM | > 80% | – | –
38 | COc1ccc(Cn2c(C(=O)N3CCN(Cc4ccccc4)CC3)cc3sc(C(=O)c4ccccc4)cc32)cc1 | – | > 100 µM | > 100 µM | > 80% | – | –
39 | COc1ccc(Cn2c(C(=O)N3CCC(C(=O)NCCc4ccccc4)CC3)cc3sccc32)cc1 | > 9 | > 100 µM | 11.1 µM | > 80% | – | –
40 | COc1ccc(Cn2c(C(=O)N3CCCC3)cc3sccc32)cc1 | > 2.8 | > 100 µM | 35.4 µM | > 80% | – | –
41 | CCCNCc1cc2c(cc(C(=O)N3CCC(C(=O)NCCC)CC3)n2Cc2ccc(OC)cc2)s1 | > 2.5 | > 100 µM | 40 µM | > 80% | – | –
42 | COc1ccc(Cn2c(C(=O)N3CCN(Cc4ccccc4)CC3)cc3sc(C(C)=O)cc32)cc1 | > 5.9 | > 100 µM | 17 µM | > 80% | – | –
43 | COc1ccc(Cn2c(C(=O)N3CCN(Cc4ccccc4)CC3)cc3sc(-c4ccccc4)cc32)cc1 | > 2.4 | > 100 µM | 42.4 µM | > 80% | – | –
44 | COc1ccc(Cn2c(C(=O)N3CCC(C(=O)O)CC3)cc3sccc32)cc1 | – | > 100 µM | > 100 µM | > 80% | – | –
